This passage reports Activity, C50 and ΔTm results from ChEMBL document CHEMBL3108767, “Thioester Bonds of Thiocoraline Can Be Replaced with NMe-Amide Bridges without Affecting Its DNA-Binding Properties” (ACS Med Chem Lett, 2014).

Structures are written as SMILES. Activity calls are given as the source filed them. The rule behind the calls is not given here.

Experiment [1] in a line: Binding affinity to [alpha-32P]dATP labeled HexB DNA (unknown origin) at 0.1 to 500 uM by DNase 1 footprinting assay. The essentials:
(§1)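 Each radiolabeled fragment (MS2, HexA or HexB) incubated with ligand at 14 concentrations from 500 down to 0.1 μM, then cleaved with DNase I. Gel tracks compared with GA purine markers and solvent-only DNA to find regions of attenuated cleavage as footprints.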

Experiment [2] in a line: Binding affinity to 3'-end [alpha32P]dATP labeled tyrT plasmid DNA (unknown origin) assessed as change in band shift at 10 to 50 uM. In short, it runs like this:
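tyrT DNA fragment incubated with ligand; a control lane received the solvent conditions alone. Samples were run on a native gel, and binding was scored as DNA bands that migrated more slowly than the control.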

In another experiment the test system is DNA. As to the kind of experiment: Binding affinity to [alpha-32P]dATP labeled HexA DNA (unknown origin) at 0.1 to 500 uM by DNase 1 footprinting assay.
Experiment [3] can be described thus: Binding affinity to [alpha-32P]dATP labeled MS2 DNA (unknown origin) at 0.1 to 500 uM by DNase 1 footprinting assay. In short, it runs like this: as §1
A short description of experiment [4]: Binding affinity to CTCGAG HexB DNA (unknown origin) by DNase 1 footprinting assay. The essentials: (§2)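 Radiolabeled MS2, HexA or HexB DNA fragments incubated with ligand at 14 concentrations (500, 400, 300, 200, 100, 80, 60, 40, 20, 10, 5, 1, 0.5, 0.1 μM), then digested with DNase I. Products resolved on gels alongside GA purine markers and solvent-only DNA controls. C50 is the ligand concentration that reduced footprint band intensity by 50%.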

A short description of experiment [5]: Binding affinity to fluorophore labeled FAM-ACATCT-dabcyl (unknown origin) assessed as change in melting temperature at 100 uM by fluorescence assay. The essentials: (§3)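 Duplexes made from fluorescently labeled oligonucleotides, each carrying the site of interest at its center. Melting run at 0.25 μM duplex DNA in 10 mM sodium phosphate pH 7.4 with 100 mM NaCl. Relative fluorescence was followed against temperature and normalized to the same initial value. First derivatives of the melting profiles were used to read transitions.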

A short description of experiment [6]: Binding affinity to TATATA HexB DNA (unknown origin) by DNase 1 footprinting assay. In short, it runs like this:
as §2

Experiment [7] in a line: Binding affinity to fluorophore labeled FAM-AATATT-dabcyl (unknown origin) assessed as change in melting temperature at 100 uM by fluorescence assay. In short, it runs like this:
as §3

The nature of experiment [8]: Binding affinity to fluorophore labeled FAM-ACATGT-dabcyl (unknown origin) assessed as change in melting temperature at 100 uM by fluorescence assay. In short, it runs like this:
as §3

Experiment [9] is described as follows: Binding affinity to ATGGAT MS2 DNA (unknown origin) by DNase 1 footprinting assay. The essentials: as §2
Experiment [10] is described as follows: Binding affinity to fluorophore labeled FAM-GTGCAC-dabcyl (unknown origin) assessed as change in melting temperature at 100 uM by fluorescence assay. In short, it runs like this:
as §3

Experiment [11] is described as follows: Binding affinity to CGTACG HexB DNA (unknown origin) by DNase 1 footprinting assay. In short, it runs like this: as §2
Experiment [12] in a line: Binding affinity to fluorophore labeled FAM-CACGTG-dabcyl (unknown origin) assessed as change in melting temperature at 100 uM by fluorescence assay. In short, it runs like this:
as §3

Experiment [13] is described as follows: Binding affinity to GACGTA MS2 DNA (unknown origin) by DNase 1 footprinting assay. In short, it runs like this: as §2
The nature of experiment [14]: Binding affinity to ACGACT MS2 DNA (unknown origin) by DNase 1 footprinting assay. In short, it runs like this: as §2
A short description of experiment [15]: Binding affinity to GGATAG MS2 DNA (unknown origin) by DNase 1 footprinting assay. In short, it runs like this: as §2
A short description of experiment [16]: Binding affinity to CGCGAT HexB DNA (unknown origin) by DNase 1 footprinting assay. The essentials:
as §2

Take `CS[C@H]1SC[C@H]2C(=O)N(C)[C@@H](C(C)C)C(=O)OC[C@@H](NC(=O)c3cnc4ccccc4n3)C(=O)N[C@@H](C)C(=O)N(C)[C@@H]1C(=O)N(C)[C@@H](C(C)C)C(=O)OC[C@@H](NC(=O)c1cnc3ccccc3n1)C(=O)N[C@@H](C)C(=O)N2C`: the result (in experiment [1]; in [2]; with DNA; in [3]) was Active.
Consider `COCCOCCOCC(=O)NC[C@H]1C(=O)N(C)C[C@@H](NC(=O)c2nc3ccccc3cc2O)C(=O)NCC(=O)N(C)[C@H]2CSSC[C@@H](C(=O)N1C)N(C)C(=O)CNC(=O)[C@H](NC(=O)c1nc3ccccc3cc1O)CN(C)C(=O)[C@H](CNC(=O)COCCOCCOC)N(C)C2=O`, for which, in experiment [2], the result was inactive.
In the case of `CSC[C@H]1C(=O)N(C)C[C@@H](NC(=O)c2nc3ccccc3cc2O)C(=O)NCC(=O)N(C)[C@H]2CSSC[C@@H](C(=O)N1C)N(C)C(=O)CNC(=O)[C@H](NC(=O)c1nc3ccccc3cc1O)CN(C)C(=O)[C@H](CSC)N(C)C2=O`, the C50 came out at 17 µM in experiment [4]; 28 µM in experiment [6]; 110 µM in experiment [9]; 13 µM in experiment [11]; 95 µM in [13]; 102 µM in [14]. Also, the C50 came to 131 µM in experiment [15] and 22 µM in [16]. In addition, the ΔTm (as a rule, the shift of the melting midpoint relative to a reference) in [5] worked out at 2.2 °C; in experiment [7], 1.4 °C; in experiment [8] it was 4.5 °C; in experiment [10], 0.7 °C; in experiment [12] it was 7.6 °C. In addition, in [2], the result was Active.
